HSF-1 act: HSF-1 activators, primary screen, NIH3T3-HGL cells, MG132 stress, luminescence, single point | actives 1.7% (n = 300,000) | activation, % at 9 µM | NIH3T3-HGL HSF-1 luciferase reporter, 8 h; 100% = twice DMSO control signal;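 active means mean replicate activation of at least 50% with a set share of replicates each reaching 50%; inconclusive means only one of those two conditions met; inactive means mean below 50% and too few replicates reaching it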;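 further: 0% = median of the neutral control wells and 100% = twice that signal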
HSF1 inhib: HSF1 inhibitors in luciferase reporter cells, primary screen, cell-based, NIH3T3, luminescence; actives 0.77% (n = 300,000); NIH3T3-HGL HSE-luciferase, MG132-induced, luminescence 8 h; stronger effect = lower value; AID 2098, 2009; activity change, negative = inhibition, % at 7.5 µM (by protocol);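 active means more than half of replicate wells show activity change below -50%, luminescence cut by over half; inconclusive means some wells, but at most half, below -50%; inactive means no replicate well below -50%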;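 further: luciferase reports HSF-1 transcriptional activity via heat shock element; 0% = median of DMSO wells and -100% = zero luminescence signal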
PHOSPHO1 block: PubChem AID 1565 | Phosphoethanolamine/phosphocholine phosphatase (Homo sapiens), Q8TCT1 | recombinant PHOSPHO1, absorbance phosphatase assay | inhibition, % at 13.3 µM | actives 1.1% (n = 290,000); in the data active means inhibition above about 60%
Target sequence (Q8TCT1 whole entry, looked up): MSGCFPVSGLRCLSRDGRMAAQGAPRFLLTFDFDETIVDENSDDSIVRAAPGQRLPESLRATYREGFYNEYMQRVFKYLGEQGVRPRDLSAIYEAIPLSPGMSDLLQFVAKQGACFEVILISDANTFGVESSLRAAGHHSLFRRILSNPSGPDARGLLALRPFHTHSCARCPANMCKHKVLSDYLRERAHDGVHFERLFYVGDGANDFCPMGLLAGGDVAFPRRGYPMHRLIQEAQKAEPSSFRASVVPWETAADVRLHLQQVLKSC
AI-2 QS modul: Vibrio harveyi AI-2 quorum sensing modulators, primary screen, JMH597 strain, luminescence/OD600 ratio | Vibrio harveyi JMH597 AI-2 luminescence/OD600 ratio, 9 h; stronger effect = lower value; strain lacks LuxN and CqsS sensors; 0 = neutral-control median | activity change, % at 7.5 µM | actives 0.4% (n = 300,000) | AID 2094, 2009; in the data active means activity change below about -75%, passing the limit was not always enough; inconclusive means no clear call, values can overlap the other calls;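 further: luminescence divided by OD600 gain over 9 h not by final OD600 alone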
ALR H2O2 inh: inhibitors of human ALR sulfhydryl oxidase, primary screen, biochemical, H2O2 detection, HRP-luminol luminescence, single point. FAD-linked sulfhydryl oxidase ALR (Homo sapiens), P55789. purified ALR, DTT oxidation. inhibition, % (no concentration beside the values). actives 3.8% (n = 290,000). AID 485317, 2010;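 active means mean replicate inhibition above about 79%, with every replicate also reaching it, limit read from the data; inconclusive means only one of the two criteria met; inactive means mean below limit and not every replicate reaching it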
Target sequence (P55789 whole entry, looked up): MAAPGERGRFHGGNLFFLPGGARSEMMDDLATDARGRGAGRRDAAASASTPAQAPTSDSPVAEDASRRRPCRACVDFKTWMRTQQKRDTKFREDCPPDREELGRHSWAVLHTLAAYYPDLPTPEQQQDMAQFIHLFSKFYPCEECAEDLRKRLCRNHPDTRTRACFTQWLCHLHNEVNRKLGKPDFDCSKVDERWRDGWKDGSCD
core dimer inh: inhibitors of HCV core protein dimerization, primary screen, biochemical, TR-FRET, high-throughput | inhibition, % at 5 µM | TR-FRET GST/Flag-core106 dimerization, 1536-well | actives 0.33% (n = 300,000) | AID 1899, 2009;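 active means inhibition above the mean of all tested compounds plus 3 SD, set per screening campaign, cut at about 45% in these data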
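Material: Tagged HCV core106 pair (GST and Flag) | Amount: GST-core106 13.5 nM, Flag-core106 17 nM | Medium: KF-containing HEPES buffer, pH 7.45, DTT, CHAPS, BSA | Reagent: Eu donor and XL665 acceptor anti-tag antibodies | Schedule: 4 h at 22.5 °C | Technique: Time-resolved FRET, ex 340 nm, em 617 and 671 nm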
Starred values were filed as active, the others as inactive; ? = inconclusive; . = not tested or not shown. Most compounds without a hit are left out; they make up all but 6.8% or so of the library.

SMILES	HSF-1 act	HSF1 inhib	PHOSPHO1 block	AI-2 QS modul	ALR H2O2 inh	core dimer inh
O=C(CSc1ncnc2[nH]ncc12)Nc1cccc(Oc2ccccc2)c1	-7	-6	21	-40	98*	6
CC(Cl)C(=O)NNc1cccc(Cl)n1 (stereo not drawn)	.	.	32	15	97*	4
O=C(CSc1nnnn1C1CCCCC1)Nc1ccc(F)cc1	8	-6	48	11	-2	0
CCOc1cccc(C2C(C(=O)c3ccc(C)o3)=C(O)C(=O)N2Cc2ccncc2)c1 (stereo not drawn)	-9	1	-36	6	0	5
Cc1oc(-c2ccc(Cl)cc2)nc1CS(=O)CC(=O)NCCCN1CC(C)CC(C)C1 (stereo not drawn)	-9	0	13	6	13	1
CCOC(=O)N1CCN(C(=O)c2cc(-c3ccc(OCC)cc3)nc3ccccc23)CC1	79*	34	8	21	-14	3
CS(=O)(=O)Nc1ccc(-c2n[nH]c(=S)n2-c2ccccc2)cc1	3	1	-31	6	97*	1
COc1ccc(CCN2CC(C(=O)N(C)CC(=O)Nc3cccc(F)c3)CC2=O)cc1OC (stereo not drawn)	-6	0	3	25	-2	-10
O=C(CSc1cn[nH]n1)Nc1ccccc1F	-9	-4	.	46	.	-1
NC(=O)c1ccsc1NC(=O)c1coc2ccccc2c1=O	21	2	25	28	2	15
Cc1nc2ccc(NC(=O)N3CCSCC3)cc2s1	-64	-60*	3	4	-17	2
CCCC(=O)Nc1ccc(N2CCCCC2)cc1	17	9	15	25	82*	-7
CC(=O)NCCOc1nc(N(C)C)nc(N2CCCCC2)n1	-3	-4	18	9	-16	-12
COc1ccccc1NC(=S)N(Cc1ccco1)Cc1cc2cccc(C)c2[nH]c1=O	119*	60	-15	29	-5	-4
CCC(CC)NC(=O)COn1nnc2ccc(S(=O)(=O)N3CCOCC3)cc21	-10	-6	.	24	-2	-3
CCN(CC(=O)Nc1ccc(NC(C)=O)cc1)C(=O)/C=C/c1ccco1	11	5	.	18	-2	-1
O=C(CSc1ccccc1)N1CCc2ccccc21	59*	43	6	9	-11	10
CCOc1ccc(NC(=O)C2=NN(c3ccccc3)C(=O)CC2)cc1S(=O)(=O)N1CCCCC1	.	.	.	.	-28	.
Cc1cc2n(n1)C(c1ccc(N(C)C)cc1)Nc1ccccc1-2 (stereo not drawn)	0	2	51	3	0	4
Cc1ccc(NCc2n[nH]c(=S)n2-c2ccccc2)c(C)c1	14	-8	0	19	98*	2
CCOc1cc2c(C#N)c(N3CCCC3)nc(N)c2c(N)n1	-50	-36	.	1	48	1
CSc1c(C#N)c(N)nc2sc(C(=O)c3ccccc3)c(N)c12	116*	81	18	.	6	2
Cn1cc(-c2nnc(-c3ccccc3)o2)c2ccccc21	66*	35	54	3	-8	1
CCn1c(C)nc2cc(C(=O)N/N=C/c3ccc(N4CCOCC4)cc3)ccc21	-4	-11	-3	48	91*	-5
O=C(O)c1ccccc1NS(=O)(=O)c1cccc(-n2sc3ccccc3c2=O)c1	0	-2	35	10	98*	-2
SMILES	HSF-1 act	HSF1 inhib	PHOSPHO1 block	AI-2 QS modul	ALR H2O2 inh	core dimer inh
Cc1cc(C(F)(F)F)nn1Cc1n[nH]c(=S)n1-c1cccc(Cl)c1	12	-3	84*	5	-2	-5
COc1ccc(OC)c(/C=N/N(C)c2ccccc2)c1	29	13	14	25	99*	-19
COc1cccc(NC(=O)CCCCCN2C(=O)[C@@H]3Cc4ccccc4CN3C2=O)c1	-16	5	38	5	-7	6
Cc1ccc(C)c(N(CC(=O)N/N=C/c2ccc(-c3ccc([N+](=O)[O-])cc3)o2)S(=O)(=O)c2ccccc2)c1	3	7	37	30	-9	52*
Cc1nc(SCC(=O)Nc2ccc(N3CCOCC3)cc2)nc(C)c1C	9	6	31	17	.	-4
CC(CC(=O)NCCc1ccc(F)cc1)c1ccccc1 (stereo not drawn)	1	7	-6	1	-6	1
CCS(=O)(=O)N1CCC(C(=O)Nc2ccc(C(C)=O)cc2)CC1	-4	-4	30	29	-5	5
O=C(N/N=C/c1ccccc1O)C(=O)Nc1ccccn1	-7	-6	-34	-17	3	-1
CC(C)[C@H](NC(=O)C1CCN(C(=O)[C@@H]2CCCN2)CC1)C(=O)NCc1ccc(F)cc1	-4	-3	19	9	-8	0
CSCCC(NC(=O)CCC(=O)OCC(=O)[C@@]1(O)CCC2[C@@H]3CCC4=CC(=O)C=C[C@]4(C)C3[C@@H](O)C[C@@]21C)C(=O)O (stereo partly drawn)	-59	-52*	32	14	-13	4
COc1cccc(C(=O)CSc2nnc(-c3ccco3)n2CC2CCCO2)c1 (stereo not drawn)	3	-3	-7	15	91*	1
Cc1oc(-c2ccc(Cl)cc2)nc1CS(=O)CC(=O)NCc1ccc2c(c1)OCO2 (stereo not drawn)	-18	-7	12	25	58	13
Cc1ccc2[nH]c(=O)c(CN(C(=O)c3cccc([N+](=O)[O-])c3)C(C)C)cc2c1	-66	-57*	24	16	-2	6
COc1ccccc1CN1CC(C(=O)NCCc2ncccc2C)CCC1=O (stereo not drawn)	79*	31	36	11	.	.
O=C1CSC(=S)N1c1cccnc1	-2	-4	98*	-16	11	4
CC1CN(C(=O)Cn2cc(S(=O)(=O)CC(=O)N3CCOCC3)c3ccccc32)CC(C)O1 (stereo not drawn)	8	1	66*	23	-6	1
CN(C)C(=O)CCSc1nnc(-c2ccncc2)o1	-6	-5	-20	11	-14	4
N=c1sccn1CC(=O)Nc1cc(Cl)ccc1Oc1ccccc1	79*	49	69*	23	2	-3
COc1ccc(/C=N/NC2=NS(=O)(=O)c3ccccc32)cc1	-3	-4	.	24	-2	2
COc1ccc(-c2cc(-c3ccccc3)nc(SCC(=O)Nc3nccs3)c2C#N)cc1	-9	-1	9	0	.	12
CC(C)(C)c1ccc(C(=O)C2CCCN(C(=O)CN3CCCC3=O)C2)cc1 (stereo not drawn)	-14	7	28	16	-3	-4
COCCN(CCOC)C(=S)Nc1cc(S(=O)(=O)N(C)C)ccc1C	3	-6	5	11	-63	-1
